Results reported in ChEMBL document CHEMBL2380284, “X-ray crystal structures of the Escherichia coli RNA polymerase in complex with benzoxazinorifamycins” (J Med Chem, 2013).

Experiments:
[1] = biological target: DNA-directed RNA polymerase subunit beta (Escherichia coli O127:H6 (strain E2348/69 / EPEC), UniProt B7UPE2, D516V); assay: Inhibition of rifamycin-resistant Escherichia coli RNA polymerase D516V mutant after 10 mins by rolling circle transcription assay in presence of DNA nanocircle template NC45
[2] = biological target: DNA-directed RNA polymerase subunit beta (Escherichia coli O127:H6 (strain E2348/69 / EPEC), UniProt B7UPE2, H526Y); assay: Inhibition of rifamycin-resistant Escherichia coli RNA polymerase H526Y mutant after 10 mins by rolling circle transcription assay in presence of DNA nanocircle template NC45
[3] = Inhibition of wild type Escherichia coli RNA polymerase after 10 mins by rolling circle transcription assay in presence of DNA nanocircle template NC45
In short: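 Wild-type core enzyme (10 nM final), Ni-NTA purified, with compound at 1.56-100 or 3.12-200 nM, held 10 min at 37 °C in Tris-HCl pH 8.0 buffer with KCl, MgCl2, Triton X-100, DTT and RNase inhibitor. Transcription on 80 nM NC45 circle was started with NTPs (500 µM each). Each compound run in duplicate; IC50 by nonlinear four-parameter logistic regression.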

[4] = Inhibition of wild type Mycobacterium tuberculosis RNA polymerase after 10 mins by rolling circle transcription assay in presence of DNA nanocircle template NC45

Sequence of DNA-directed RNA polymerase subunit beta (Escherichia coli O127:H6 (strain E2348/69 / EPEC), UniProt B7UPE2, D516V) (B7UPE2 whole entry D516V): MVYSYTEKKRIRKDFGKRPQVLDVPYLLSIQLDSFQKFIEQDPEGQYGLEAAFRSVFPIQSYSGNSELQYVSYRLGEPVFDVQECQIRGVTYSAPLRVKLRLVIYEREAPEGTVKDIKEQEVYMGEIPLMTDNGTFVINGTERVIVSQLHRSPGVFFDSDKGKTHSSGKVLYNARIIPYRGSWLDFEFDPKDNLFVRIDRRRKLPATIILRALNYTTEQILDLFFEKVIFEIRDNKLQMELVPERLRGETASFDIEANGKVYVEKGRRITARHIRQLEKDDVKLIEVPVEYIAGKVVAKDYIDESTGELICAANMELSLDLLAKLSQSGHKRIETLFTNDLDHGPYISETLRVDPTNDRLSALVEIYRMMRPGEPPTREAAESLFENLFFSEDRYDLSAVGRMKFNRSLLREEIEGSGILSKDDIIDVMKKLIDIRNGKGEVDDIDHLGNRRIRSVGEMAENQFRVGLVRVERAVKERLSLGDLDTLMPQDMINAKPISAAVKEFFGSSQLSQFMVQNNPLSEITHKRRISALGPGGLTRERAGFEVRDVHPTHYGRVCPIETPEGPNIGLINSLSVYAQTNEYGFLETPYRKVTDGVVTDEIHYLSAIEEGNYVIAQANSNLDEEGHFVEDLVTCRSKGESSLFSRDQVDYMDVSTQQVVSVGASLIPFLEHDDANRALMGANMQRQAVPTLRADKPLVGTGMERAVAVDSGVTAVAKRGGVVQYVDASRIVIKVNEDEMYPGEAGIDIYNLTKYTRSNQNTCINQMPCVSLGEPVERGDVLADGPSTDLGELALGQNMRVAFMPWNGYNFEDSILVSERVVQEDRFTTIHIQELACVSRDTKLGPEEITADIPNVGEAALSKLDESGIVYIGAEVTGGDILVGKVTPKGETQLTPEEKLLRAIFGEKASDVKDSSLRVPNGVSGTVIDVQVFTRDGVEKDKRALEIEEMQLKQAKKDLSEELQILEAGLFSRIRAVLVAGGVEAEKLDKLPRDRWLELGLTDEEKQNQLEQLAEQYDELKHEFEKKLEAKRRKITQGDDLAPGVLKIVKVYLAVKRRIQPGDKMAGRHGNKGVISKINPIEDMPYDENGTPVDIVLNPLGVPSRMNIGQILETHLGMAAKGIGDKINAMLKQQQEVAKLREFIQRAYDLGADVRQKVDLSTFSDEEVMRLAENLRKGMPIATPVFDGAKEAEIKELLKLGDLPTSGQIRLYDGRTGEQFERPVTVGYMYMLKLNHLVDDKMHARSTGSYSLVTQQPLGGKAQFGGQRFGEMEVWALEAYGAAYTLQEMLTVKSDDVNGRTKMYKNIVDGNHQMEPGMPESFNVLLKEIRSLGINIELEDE
Sequence of DNA-directed RNA polymerase subunit beta (Escherichia coli O127:H6 (strain E2348/69 / EPEC), UniProt B7UPE2, H526Y) (B7UPE2 whole entry H526Y): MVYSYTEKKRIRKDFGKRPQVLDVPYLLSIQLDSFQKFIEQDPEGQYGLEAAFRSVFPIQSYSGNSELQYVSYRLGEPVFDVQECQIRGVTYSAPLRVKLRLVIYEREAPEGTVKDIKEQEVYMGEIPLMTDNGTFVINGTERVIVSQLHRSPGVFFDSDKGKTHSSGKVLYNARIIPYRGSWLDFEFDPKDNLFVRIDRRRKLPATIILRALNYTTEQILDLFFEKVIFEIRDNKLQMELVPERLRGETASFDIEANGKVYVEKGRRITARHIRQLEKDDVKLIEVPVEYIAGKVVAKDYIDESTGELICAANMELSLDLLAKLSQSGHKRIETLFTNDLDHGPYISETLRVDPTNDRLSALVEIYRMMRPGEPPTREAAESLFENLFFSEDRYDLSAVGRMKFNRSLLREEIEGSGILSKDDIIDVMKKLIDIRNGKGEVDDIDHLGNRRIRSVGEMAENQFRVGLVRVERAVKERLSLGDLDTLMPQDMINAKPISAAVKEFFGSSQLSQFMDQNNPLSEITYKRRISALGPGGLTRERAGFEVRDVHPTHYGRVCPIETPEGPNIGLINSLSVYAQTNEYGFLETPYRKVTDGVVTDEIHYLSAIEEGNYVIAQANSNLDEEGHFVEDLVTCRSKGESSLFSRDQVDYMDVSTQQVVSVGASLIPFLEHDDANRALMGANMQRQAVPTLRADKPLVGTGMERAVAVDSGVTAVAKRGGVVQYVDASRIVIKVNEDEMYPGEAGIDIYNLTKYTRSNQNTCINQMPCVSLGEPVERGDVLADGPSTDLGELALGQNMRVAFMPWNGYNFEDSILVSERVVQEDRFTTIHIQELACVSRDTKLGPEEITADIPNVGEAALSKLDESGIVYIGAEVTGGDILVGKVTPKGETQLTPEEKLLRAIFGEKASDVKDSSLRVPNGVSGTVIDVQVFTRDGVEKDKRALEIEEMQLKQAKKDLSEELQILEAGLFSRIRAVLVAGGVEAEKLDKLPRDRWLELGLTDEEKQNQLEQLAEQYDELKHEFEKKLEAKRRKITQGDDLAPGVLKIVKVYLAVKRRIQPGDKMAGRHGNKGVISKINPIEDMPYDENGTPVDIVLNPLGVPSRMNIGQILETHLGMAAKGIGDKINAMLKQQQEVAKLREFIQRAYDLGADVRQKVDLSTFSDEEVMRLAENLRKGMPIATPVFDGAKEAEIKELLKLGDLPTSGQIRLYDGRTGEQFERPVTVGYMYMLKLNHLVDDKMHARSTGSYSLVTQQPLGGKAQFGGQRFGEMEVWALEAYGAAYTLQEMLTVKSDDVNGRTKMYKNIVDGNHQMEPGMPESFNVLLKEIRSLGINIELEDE

Compound	IC50 [1]	IC50 [2]	IC50 [3]	IC50 [4]
CCN(CC)CCOc1cccc2oc3c4c(=O)c5c(O)c(C)c6c(c5c-3nc12)C(=O)[C@@](C)(O/C=C/[C@H](OC)[C@@H](C)[C@@H](OC(C)=O)[C@H](C)[C@H](O)[C@H](C)[C@@H](O)[C@@H](C)/C=C/C=C(/C)C(=O)N4)O6	35 µM	1150 µM	0.057 µM	
CO[C@H]1/C=C/O[C@@]2(C)Oc3c(C)c(O)c4c(=O)c(c5oc6cccc(OCCCCN7CCN(CCn8ccnc8)CC7)c6nc-5c4c3C2=O)NC(=O)/C(C)=C\C=C\[C@H](C)[C@H](O)[C@@H](C)[C@@H](O)[C@@H](C)[C@H](OC(C)=O)[C@@H]1C	2 µM	≥ 2000 µM	0.024 µM	
CO[C@H]1/C=C/O[C@@]2(C)Oc3c(C)c(O)c4c(=O)c(c5oc6cccc(OCCCCN7CCN(C(=O)Cn8ccnc8)CC7)c6nc-5c4c3C2=O)NC(=O)/C(C)=C\C=C\[C@H](C)[C@H](O)[C@@H](C)[C@@H](O)[C@@H](C)[C@H](OC(C)=O)[C@@H]1C	41 µM	1580 µM	0.021 µM	
CO[C@H]1/C=C/O[C@@]2(C)Oc3c(C)c(O)c4c(=O)c(c5oc6cc(N7CCN(CC(C)C)CC7)cc(O)c6nc-5c4c3C2=O)NC(=O)/C(C)=C\C=C\[C@H](C)[C@H](O)[C@@H](C)[C@@H](O)[C@@H](C)[C@H](OC(C)=O)[C@@H]1C [RIFALAZIL]	204 µM	299 µM	< 0.01 µM	
CO[C@H]1/C=C/O[C@@]2(C)Oc3c(C)c(O)c4c(O)c(c(/C=N/N5CCN(C)CC5)c(O)c4c3C2=O)NC(=O)/C(C)=C\C=C\[C@H](C)[C@H](O)[C@@H](C)[C@@H](O)[C@@H](C)[C@H](OC(C)=O)[C@@H]1C [RIFAMPIN]	233 µM	1130 µM	0.012 µM	0.017 µM
